Measurements from ChEMBL document CHEMBL4266038, “Total Synthesis of Xanthoangelol B and Its Various Fragments: Toward Inhibition of Virulence Factor Production of Staphylococcus aureus” (J Med Chem, 2018).
Activity calls are given as the source filed them. The rule behind the calls is not given here.

Assays:
[1] = tested on: Staphylococcus aureus subsp. aureus USA300; experiment: Inhibition of Staphylococcus aureus USA300 GFP-fused SaeRS at 20 uM after 8 hrs by fluorescence-based assay
How it was run: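 Reporter strain S. aureus carrying a P_hlam-gfp fusion (kept on chloramphenicol 5 µg/ml) was grown in TSB to OD600 = 1 and diluted to 5x10^5 cells/ml with compound; DMSO served as blank. Cultures were shaken at 37 °C for 8 h, then GFP (ex 485/em 515 nm) and OD600 were read.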

Staphylococcus aureus [2] = experiment: Growth inhibition of Staphylococcus aureus USA300 at 16 uM after 20 hrs; format: organism-based
How it was run: (§1)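 USA300 was grown in TSB at 37 °C with shaking at 250 rpm. Growth was followed in the presence of compound for 8 h and for 20 h, in triplicate.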

Staphylococcus aureus [3] = experiment: Growth inhibition of Staphylococcus aureus USA300 at 64 uM after 20 hrs; format: organism-based; how it was run: as §1
HeLa [4] = experiment: Cytotoxicity against human HeLa cells assessed as reduction in cell viability at 8 uM after 72 hrs by fluorescein diacetate/propidium iodide double staining based confocal microscopy
Staphylococcus aureus [5] = experiment: Reduction in Staphylococcus aureus USA300 sarA gene expression at 8 uM after 6 hrs by qRT-PCR analysis; format: functional
How it was run: (§2)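 S. aureus cultures were treated with compound for 6 h. Total RNA was stabilised and purified with enzymatic disruption, then reverse-transcribed with random hexamers. qRT-PCR used an intercalating dye, with transcripts normalised to 16S rRNA, in triplicate.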

[6] = biological target: T1, Histidine protein kinase SaeS (Staphylococcus aureus (strain NCTC 8325)) (UniProt Q2G2U1); experiment: Inhibition of phosphotransfer reaction from recombinant Staphylococcus aureus phosphorylated His6-tagged SaeS kinase domain to Staphylococcus aureus SaeR expressed in Escherichia coli BL21(DE3) at 0.2 mM after 60 mins by coomassie-brilliant blue staining based SDS PAGE/autoradiographic analysis
T1 sequence (whole entry): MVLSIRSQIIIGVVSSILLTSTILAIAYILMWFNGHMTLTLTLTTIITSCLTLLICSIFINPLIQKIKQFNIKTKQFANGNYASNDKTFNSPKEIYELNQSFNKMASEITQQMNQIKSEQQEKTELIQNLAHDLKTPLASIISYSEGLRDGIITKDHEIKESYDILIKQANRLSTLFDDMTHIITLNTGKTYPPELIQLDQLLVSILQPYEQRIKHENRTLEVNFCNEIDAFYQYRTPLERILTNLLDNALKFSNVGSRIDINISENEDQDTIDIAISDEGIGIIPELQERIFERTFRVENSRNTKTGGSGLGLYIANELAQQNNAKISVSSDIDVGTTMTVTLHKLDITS

Staphylococcus aureus [7] = experiment: Antibacterial activity against Staphylococcus aureus USA300 assessed as log reduction in bacterial burden after 72 hrs; format: functional, organism-based
How it was run: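 Galleria mellonella larvae (10 per group) injected in the lower left proleg with 5x10^6 cfu USA300 in 20 µl, held at 37 °C in the dark; treatment began 2 h post infection and was re-injected every 12 h for 72 h. Haemolymph was plated on blood agar to count S. aureus burden at 72 h.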

[8] = tested on: Staphylococcus aureus subsp. aureus USA300; experiment: Inhibition of Staphylococcus aureus USA300 SaeRS assessed as reduction in staphylokinase gene expression at 8 uM after 6 hrs by qRT-PCR analysis; how it was run: as §2
[9] = tested on: Staphylococcus aureus subsp. aureus USA300; experiment: Inhibition of Staphylococcus aureus USA300 SaeRS assessed as reduction in gamma-hemolysin gene expression at 8 uM after 6 hrs by qRT-PCR analysis
Staphylococcus aureus [10] = experiment: Antivirulence activity in Staphylococcus aureus USA300-infected Galleria mellonella larvae model injected at every 12 h interval for 72 hrs; format: functional, organism-based
How it was run: (§3)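 G. mellonella larvae, 10 per group, were each injected with 20 µl of USA300 inoculum (5x10^6 cfu) into the lower left proleg and held at 37 °C in the dark without food. Treatment was given after infection and repeated every 12 h over 72 h, at doses up to 4.085 or 4.262 mg/kg body weight. Survival was scored daily along with activity, silk production and melanization.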

Staphylococcus aureus [11] = experiment: Antivirulence activity in Staphylococcus aureus USA300-infected Galleria mellonella larvae model assessed as larvae survival at 4.1 mg/kg injected at 2 hrs post infection at every 12 hr interval for 72 hrs (reference value: 20%); format: functional; how it was run: as §3
[12] = tested on: Staphylococcus aureus subsp. aureus USA300; experiment: Inhibition of Staphylococcus aureus USA300 SaeRS assessed as reduction in aureolysin gene expression at 8 uM after 6 hrs by qRT-PCR analysis
[13] = tested on: Staphylococcus aureus subsp. aureus USA300; experiment: Inhibition of Staphylococcus aureus USA300 SaeRS assessed as reduction in alpha-hemolysin gene expression at 8 uM after 6 hrs by qRT-PCR analysis
HeLa [14] = experiment: Cytotoxicity against human HeLa cells assessed as reduction in cell viability at >IC50 concentration after 72 hrs by fluorescein diacetate/propidium iodide double staining based confocal microscopy
[15] = tested on: Staphylococcus aureus subsp. aureus USA300; experiment: Inhibition of Staphylococcus aureus USA300 SaeRS assessed as reduction in gamma-hemolysin gene expression at 10 uM after 6 hrs by qRT-PCR analysis
[16] = biological target: T1, Histidine protein kinase SaeS (Staphylococcus aureus (strain NCTC 8325)); experiment: Binding affinity to Staphylococcus aureus MBP-fused SaeS by STD-NMR spectrophotometry
How it was run: (§4)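 Saturation transfer difference 1D NMR with ligand fixed at 1.0 mM, prepared from a stock in deuterated DMSO. Protein was either 30 µM minimal SaeS kinase domain fused to maltose binding protein (MBP-SaeS) or 0.1 mM minimal kinase domain, dialysed into NMR buffer beforehand.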

[17] = biological target: T1, Histidine protein kinase SaeS (Staphylococcus aureus (strain NCTC 8325)); experiment: Binding affinity to Staphylococcus aureus SaeS assessed as T2-rerelaxation time of compound peak at 1 mM by 1D CPMG method
How it was run: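 Transverse-relaxation-filtered 1D NMR using a CPMG pulse train. Ligand fixed at 1.0 mM, from a stock in deuterated DMSO; minimal SaeS kinase domain at 0.1 mM, dialysed into NMR buffer.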

[18] = biological target: T1, Histidine protein kinase SaeS (Staphylococcus aureus (strain NCTC 8325)); experiment: Binding affinity to Staphylococcus aureus SaeS kinase domain at 1 mM by 1D-NMR analysis; how it was run: as §4
[19] = tested on: Staphylococcus aureus subsp. aureus USA300; experiment: Inhibition of Staphylococcus aureus USA300 SaeRS assessed as reduction in staphylokinase gene expression at 10 uM after 6 hrs by qRT-PCR analysis; how it was run: as §2
[20] = tested on: Staphylococcus aureus subsp. aureus USA300; experiment: Inhibition of Staphylococcus aureus USA300 SaeRS assessed as reduction in aureolysin gene expression at 10 uM after 6 hrs by qRT-PCR analysis
Staphylococcus aureus [21] = experiment: Antivirulence activity in Staphylococcus aureus USA300-infected Galleria mellonella larvae model assessed as larvae survival at 4.3 mg/kg injected at 2 hrs post infection at every 12 hr interval for 72 hrs (reference value: 20%); format: functional; how it was run: as §3
Staphylococcus aureus [22] = experiment: Reduction in Staphylococcus aureus USA300 sarA gene expression at 10 uM after 6 hrs by qRT-PCR analysis; format: functional; how it was run: as §2
[23] = biological target: T1, Histidine protein kinase SaeS (Staphylococcus aureus (strain NCTC 8325)); experiment: Inhibition of phosphotransfer reaction from recombinant Staphylococcus aureus phosphorylated His6-tagged SaeS kinase domain to Staphylococcus aureus SaeR expressed in Escherichia coli BL21(DE3) at 0.2 to 1 mM after 60 mins by coomassie-brilliant blue staining based SDS PAGE/autoradiographic analysis
Staphylococcus aureus [24] = experiment: Growth inhibition of Staphylococcus aureus USA300 up to 64 uM after 8 to 20 hrs; format: organism-based; how it was run: as §1
[25] = tested on: Staphylococcus aureus subsp. aureus USA300; experiment: Inhibition of Staphylococcus aureus USA300 SaeRS assessed as reduction in alpha-hemolysin gene expression at 10 uM after 6 hrs by qRT-PCR analysis

CC(C)=CCC/C(C)=C/Cc1c(O)ccc(C(=O)/C=C/c2ccc(O)cc2)c1O
inhibition [1]: inactive

C=C(C)C(O)CC/C(C)=C/Cc1c(O)ccc(C(=O)/C=C/c2ccc(O)cc2)c1O (centres undefined) [XANTHOANGELOL B]
growth inhibition (GI) (Staphylococcus aureus [2]): Toxic | growth inhibition (GI) (Staphylococcus aureus [3]): Toxic | Activity (HeLa [4]): Non-Toxic | Activity (Staphylococcus aureus [5]): inactive | inhibition [6]: inactive | Activity (Staphylococcus aureus [7]): Dose-dependent effect | inhibition [8]: Active | inhibition [9]: Active | Activity (Staphylococcus aureus [10]): Dose-dependent effect | survival at 4.1 mg/kg (Staphylococcus aureus [11]): 100% | inhibition [12]: Active | inhibition [13]: Active | Activity (HeLa [14]): Non-Toxic

COc1ccc(C(=O)/C=C/c2ccc(O)cc2)c(O)c1C/C=C(\C)CCC=C(C)C
inhibition [1]: inactive

C=CCc1c(O)ccc(C(=O)/C=C/c2ccc(O)cc2)c1O
inhibition [1]: inactive

C=C(C)CCC=C(C)C
inhibition [1]: inactive

C=C(C)C(O)CC/C(C)=C/Cc1c(O)ccc(C(=O)CC(O)c2ccc(O)cc2)c1O (centres undefined)
inhibition [15]: Active | Activity [16]: Active | Activity [17]: Active | Activity (HeLa [4]): Non-Toxic | Activity [18]: Active | inhibition [19]: Active | inhibition [20]: Active | Activity (Staphylococcus aureus [7]): Dose-dependent effect | survival at 4.3 mg/kg (Staphylococcus aureus [21]): 100% | Activity (Staphylococcus aureus [10]): Dose-dependent effect | Activity (Staphylococcus aureus [22]): inactive | inhibition [23]: inactive | growth inhibition (GI) (Staphylococcus aureus [24]): Non-Toxic | Activity (HeLa [14]): Non-Toxic | inhibition [25]: Active

C=CCc1c(O)ccc(C(C)=O)c1O
inhibition [1]: inactive

O=C(/C=C/c1ccc(O)cc1)c1ccc(O)cc1O
inhibition [1]: inactive
